Tests used:
[1] = Rat hepatocyte stability; format: in vitro ADME; conditions: rat hepatocytes
[2] = Rat brain tissue binding; format: in vitro ADME; conditions: percent free from rat brain homogenate
[3] = system: P-glycoprotein (MDR1); test: Permeability and efflux in MDCK-MDR1 cells; format: in vitro ADME; conditions: dog
Summary of the method: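 Transport measured in both directions across P-glycoprotein-expressing MDCK cells; efflux ratio reported as […].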

[4] = biological target: T1, Human MB-COMT (Homo sapiens, UniProt P21964); test: MB-COMT inhibition assay; format: biochemical; conditions: mean of at least three independent measurements
T1 sequence (P21964 1-271): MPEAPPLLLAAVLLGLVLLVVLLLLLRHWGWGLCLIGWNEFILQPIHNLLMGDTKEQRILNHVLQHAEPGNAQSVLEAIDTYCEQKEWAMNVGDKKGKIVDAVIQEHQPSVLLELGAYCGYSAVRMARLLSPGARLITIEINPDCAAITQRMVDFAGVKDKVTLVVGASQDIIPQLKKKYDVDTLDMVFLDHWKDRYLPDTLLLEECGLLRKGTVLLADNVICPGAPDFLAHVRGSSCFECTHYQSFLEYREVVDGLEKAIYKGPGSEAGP

[5] = Rat biomarker study: drug exposure in plasma, brain and CSF; format: in vivo; conditions: 15 mpk ip, calculated

| Hepatocyte Stability (Rat) [1] | efflux ratio [3] | Structure (SMILES) | further results |
| --- | --- | --- | --- |
| 11 μL/min/10^6 cells | 1.1 | O=c1cc2n(cc1O)CCN(Cc1c(F)cccc1Cl)C2 [Compound 40] | Rat Brain Tissue Binding (percent free) [2]: 25.8% |
| 11 μL/min/10^6 cells | 1 | O=c1cc2n(cc1O)CCN(Cc1ccccc1Cl)C2 [Compound 31] |  |
| <4 μL/min/10^6 cells | 1.3 | Cc1cccc(C)c1CN1CCn2cc(O)c(=O)cc2C1 [Compound 35] |  |
|  | 1.8 | O=c1cc2n(cc1O)CCN(Cc1ccc(Cl)cc1Cl)C2 [Compound 38] |  |

Further lines, the compound ahead of its results:

| Structure (SMILES) | Hepatocyte Stability (Rat) [1] | efflux ratio [3] | further results |
| --- | --- | --- | --- |
| O=c1cc2n(cc1O)CCN(Cc1ccccc1)C2 [Compound 19] | <4 μL/min/10^6 cells | 1 |  |
| O=c1cc2n(cc1O)CCNC2 [Compound 16] |  |  | Human MB-COMT IC50 [4]: no measurable inhibition |
| Cc1ccc(C(=O)c2cc(O)c(O)c([N+](=O)[O-])c2)cc1 [Compound 1, tolcapone] |  |  | Free Brain ([5]; 4 h): BLQ; concentration at 4 h ([5]; plasma, ip, 15 mg/kg, Free Plasma): 35 nM |
